Source: ChEMBL document CHEMBL4330067, “Synthesis and mechanistic studies of diketo acids and their bioisosteres as potential antibacterial agents” (Eur J Med Chem, 2019)
In brackets after ≈: the same amount, converted by molar mass.

Columns and labels:
[1] = tested on: Streptococcus pneumoniae; assay: Inhibition of Streptococcus pneumoniae methionine aminopeptidase 1A at 100 uM using Met-AMC as substrate relative to control
How it was run: (§1)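 Purified MetAP at 4 µM in 50 mM HEPES with 150 mM KCl and CoCl2 at 3 molar equivalents of enzyme. pH 7.5 for SpMetAP1a and EfMetAP1a, pH 8.0 for HsMetAP1b. Substrate L-Met-AMC at 50, 100 and 150 µM. Compounds (10 mM DMSO stocks) tested over 1 to 120 µM for % inhibition; Ki by Dixon method.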

[2] = tested on: Enterococcus faecalis; assay: Inhibition of Enterococcus faecalis methionine aminopeptidase 1A at 100 uM using Met-AMC as substrate relative to control; how it was run: as §1
[3] = Inhibition of Mycobacterium tuberculosis methionine aminopeptidase 1C using Met-AMC as substrate by Dixon method
[4] = species on record: Homo sapiens; assay: Inhibition of human methionine aminopeptidase 1B at 100 uM using Met-AMC as substrate relative to control; how it was run: as §1
[5] = tested on: Mycobacterium tuberculosis; assay: Inhibition of Mycobacterium tuberculosis methionine aminopeptidase 1C at 100 uM using Met-AMC as substrate relative to control
How it was run: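 Purified MtMetAP1c (4 µM) in 50 mM Hepes pH 7.5 with 150 mM KCl and CoCl2 at three molar equivalents of enzyme. Substrate was L-Met-AMC at 50, 100 or 150 µM. Compounds came from 10 mM DMSO stocks. Percent inhibition was taken against the uninhibited control.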

[6] = tested on: Escherichia coli; assay: Antibacterial activity against Escherichia coli MRAE26 after overnight incubation; type: functional
How it was run: (§2)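 Multidrug-resistant E. coli isolates in Luria broth, test range 8 to 1024 µg/mL (ciprofloxacin 0.49 to 63.3 µg/mL). Inoculum 10 µL of a 1000-fold diluted 0.1 OD600 culture, incubated overnight at 37 °C. OD read at 600 nm. % inhibition = (a−b)/a×100, with media and compound-colour blanks subtracted.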

[7] = tested on: Salmonella typhimurium; assay: Antibacterial activity against Salmonella typhimurium MTCC 3224 after 24 hrs by broth dilution assay; type: functional, Salmonella enterica subsp. enterica serovar Typhimurium; settings: Salmonella enterica, MTCC 3224, 24 h
How it was run: (§3)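 Broth dilution per NCCLS in nutrient broth, serial dilutions 1000 to 7.8 µg/mL, DMSO below 4% final. Inoculum approx. 2.5×10⁶ cells/mL, 37 °C with shaking at 150 rpm for 24 h. MIC taken as the lowest concentration with no visible growth. Ciprofloxacin served as positive control.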

[8] = tested on: Escherichia coli; assay: Antibacterial activity against Escherichia coli MRC17 after overnight incubation; type: functional; how it was run: as §2
[9] = tested on: Escherichia coli; assay: Antibacterial activity against Escherichia coli MRAE32 after overnight incubation; type: functional; how it was run: as §2
[10] = tested on: Streptococcus pneumoniae; assay: Antibacterial activity against Streptococcus pneumoniae MTCC 655 after 24 hrs by broth dilution assay; type: functional; settings: MTCC 655, 24 h; how it was run: as §3
[11] = tested on: Enterococcus faecalis; assay: Antibacterial activity against Enterococcus faecalis MTCC 439 after 24 hrs by broth dilution assay; type: functional; settings: MTCC 439, 24 h; how it was run: as §3
[12] = tested on: Escherichia coli; assay: Antibacterial activity against Escherichia coli MRC24 after overnight incubation; type: functional; how it was run: as §2
[13] = tested on: Klebsiella pneumoniae; assay: Antibacterial activity against Klebsiella pneumoniae ATCC 700603 after 24 hrs by broth dilution assay; type: functional; settings: Klebsiella pneumoniae, 700603, 24 h; how it was run: as §3
[14] = tested on: Escherichia coli; assay: Antibacterial activity against Escherichia coli MRA11 after overnight incubation; type: functional; how it was run: as §2
[15] = tested on: Escherichia coli; assay: Antibacterial activity against Escherichia coli MROB11 after overnight incubation; type: functional; how it was run: as §2
[16] = tested on: Escherichia coli; assay: Antibacterial activity against Escherichia coli MRAE33 after overnight incubation; type: functional; how it was run: as §2
[17] = tested on: Escherichia coli; assay: Antibacterial activity against Escherichia coli MRAE44 after overnight incubation; type: functional; how it was run: as §2
[18] = Inhibition of human methionine aminopeptidase 1B using Met-AMC as substrate by Dixon method; how it was run: as §1
[19] = tested on: Escherichia coli; assay: Antibacterial activity against Escherichia coli ATCC 25922 after 24 hrs by broth dilution assay; type: functional; settings: ATCC 25922, 24 h; how it was run: as §3
[20] = tested on: Pseudomonas aeruginosa; assay: Antibacterial activity against Pseudomonas aeruginosa MTCC 2453 after 24 hrs by broth dilution assay; type: functional; settings: MTCC 2453, 24 h; how it was run: as §3
[21] = Inhibition of Streptococcus pneumoniae methionine aminopeptidase 1A using Met-AMC as substrate by Dixon method; how it was run: as §1
[22] = Inhibition of Enterococcus faecalis methionine aminopeptidase 1A using Met-AMC as substrate by Dixon method; how it was run: as §1

Row | SMILES | inhibition [1] | inhibition [2] | Ki [3] | inhibition [4] | inhibition [5] | MIC [7] | MIC [10] | MIC [11] | MIC [13] | Ki [18] | MIC [19] | MIC [20] | Ki [21] | further results
1 | C[C@@H](NC(=O)c1cc(-c2ccc(Cl)cc2)no1)C(=O)O | 43.7% | 23.6% | 94.6 µM | 47.2% | 51.7% | – | – | – | – | – | – | – | – | –
2 | Cc1c(-c2cc(C(=O)O)on2)oc2ccc(Br)cc12 | 43.2% | 40.3% | – | 47.3% | 39.1% | – | – | – | – | – | – | – | – | –
3 | O=C(O)c1cn(C2CC2)c2cc(N3CCNCC3)c(F)cc2c1=O [CIPROFLOXACIN] | – | – | – | – | – | 0.0156 mg/L (≈ 0.0471 µM) | 0.312 mg/L (≈ 0.942 µM) | 0.0625 mg/L (≈ 0.189 µM) | 0.25 mg/L (≈ 0.754 µM) | – | – | – | – | ICmax [6]: 1.975 µg/mL; ICmax [8]: 63.3 µg/mL; MIC ([8]; Escherichia coli, MRC17): 128 mg/L (≈ 386 µM); ICmax [9]: 63.3 µg/mL; ICmax [12]: 1.975 µg/mL; ICmax [14]: 63.3 µg/mL; MIC ([14]; Escherichia coli, MRA11): 128 mg/L (≈ 386 µM); ICmax [15]: 1.975 µg/mL; ICmax [16]: 7.9 µg/mL; ICmax [17]: 63.3 µg/mL
4 | Cc1c(-c2cc(C(=O)N[C@H](C)C(=O)O)on2)oc2ccc(Br)cc12 | 42.8% | 34.6% | – | 93.4% | 33.2% | 500 mg/L (≈ 1270 µM) | 250 mg/L (≈ 636 µM) | 125 mg/L (≈ 318 µM) | > 1000 mg/L | 3.11 µM | 500 mg/L (≈ 1270 µM) | 1000 mg/L (≈ 2540 µM) | – | –
5 | CCOC(=O)c1cc(-c2oc3ccc(Br)cc3c2C)no1 | 40.6% | 21.1% | – | 43.6% | 41.3% | – | – | – | – | – | – | – | – | –
6 | O=C(O)c1cc(-c2ccc(Cl)cc2)no1 | 39.7% | 20% | 71.8 µM | 43.9% | 58.2% | – | – | – | – | – | – | – | – | –
7 | COC(=O)[C@@H](C)NC(=O)c1cc(-c2ccc(Cl)cc2)no1 | 43.8% | 15.4% | 134 µM | 43.1% | 53.2% | – | – | – | – | – | – | – | – | –
8 | Cc1ccccc1C(=O)/C=C(\O)C(=O)N[C@H](C)C(=O)O | 58% | 63.2% | – | 59.2% | 47.7% | 1000 mg/L (≈ 3610 µM) | 500 mg/L (≈ 1800 µM) | 500 mg/L (≈ 1800 µM) | 1000 mg/L (≈ 3610 µM) | 54 µM | 1000 mg/L (≈ 3610 µM) | 1000 mg/L (≈ 3610 µM) | 59.9 µM | Ki [22]: 64 µM
9 | CCOC(=O)c1cc(-c2ccc(Cl)cc2)no1 | 40.3% | 19.4% | 152 µM | 66.3% | 47.4% | > 1000 mg/L | 1000 mg/L (≈ 3970 µM) | 500 mg/L (≈ 1990 µM) | 1000 mg/L (≈ 3970 µM) | 160 µM | 500 mg/L (≈ 1990 µM) | 500 mg/L (≈ 1990 µM) | – | –
10 | COC(=O)[C@@H](C)NC(=O)/C(O)=C/C(=O)c1ccccc1C | 57% | 59.6% | 32.6 µM | 51.9% | 67.1% | 1000 mg/L (≈ 3430 µM) | 125 mg/L (≈ 429 µM) | 500 mg/L (≈ 1720 µM) | 1000 mg/L (≈ 3430 µM) | 113 µM | 1000 mg/L (≈ 3430 µM) | 1000 mg/L (≈ 3430 µM) | 51.9 µM | Ki [22]: 60.4 µM
11 | Cc1c(C(=O)/C=C(\O)C(=O)O)oc2ccc(Br)cc12 | 93.4% | 91.9% | 26.3 µM | 88.2% | 93.5% | 500 mg/L (≈ 1540 µM) | 62.5 mg/L (≈ 192 µM) | 62.5 mg/L (≈ 192 µM) | 1000 mg/L (≈ 3080 µM) | 32.7 µM | 1000 mg/L (≈ 3080 µM) | 125 mg/L (≈ 384 µM) | 27.5 µM | Ki [22]: 17.7 µM
12 | CCOC(=O)/C(O)=C/C(=O)c1oc2ccc(Br)cc2c1C | 73% | 93.3% | 18.2 µM | 86% | 91.6% | 1000 mg/L (≈ 2830 µM) | 250 mg/L (≈ 708 µM) | 250 mg/L (≈ 708 µM) | 500 mg/L (≈ 1420 µM) | 19.8 µM | 250 mg/L (≈ 708 µM) | 1000 mg/L (≈ 2830 µM) | 68.2 µM | Ki [22]: 10.8 µM
13 | Cc1ccccc1-c1cc(C(=O)O)on1 | 42.4% | 32% | – | 49% | 43.7% | – | – | – | – | 104 µM | – | – | – | –
14 | Cc1ccccc1C(=O)/C=C(\O)C(=O)O | 62.8% | 54.7% | 37.5 µM | 52.3% | 65.7% | 1000 mg/L (≈ 4850 µM) | 500 mg/L (≈ 2420 µM) | 500 mg/L (≈ 2420 µM) | 1000 mg/L (≈ 4850 µM) | 73.8 µM | 250 mg/L (≈ 1210 µM) | 1000 mg/L (≈ 4850 µM) | 87.5 µM | Ki [22]: 62.6 µM
15 | CCOC(=O)/C(O)=C/C(=O)c1ccccc1C | 50.3% | 43.5% | 36.7 µM | 61.4% | 55.8% | 1000 mg/L (≈ 4270 µM) | 250 mg/L (≈ 1070 µM) | 250 mg/L (≈ 1070 µM) | 1000 mg/L (≈ 4270 µM) | 74.3 µM | 250 mg/L (≈ 1070 µM) | 1000 mg/L (≈ 4270 µM) | 98.5 µM | –
16 | Cc1ccccc1-c1cc(C(=O)N[C@H](C)C(=O)O)on1 | 44.6% | 43.4% | – | 50.2% | 40.9% | – | – | – | – | 86.9 µM | – | – | – | –
17 | CCOC(=O)c1cc(-c2ccccc2C)no1 | 41.4% | 27.6% | – | 48.9% | 47.1% | – | – | – | – | 123 µM | – | – | – | –
18 | COC(=O)[C@@H](C)NC(=O)c1cc(-c2ccccc2C)no1 | 37% | 24.9% | – | 51.1% | 45.9% | – | – | – | – | 137 µM | – | – | – | –
19 | CCOC(=O)/C(O)=C/C(=O)c1ccc(Cl)cc1 | 55.3% | 27.3% | 39.5 µM | 61% | 70.5% | 500 mg/L (≈ 1960 µM) | 500 mg/L (≈ 1960 µM) | 250 mg/L (≈ 982 µM) | > 1000 mg/L | 56.1 µM | 500 mg/L (≈ 1960 µM) | 500 mg/L (≈ 1960 µM) | 62.6 µM | –
20 | COC(=O)[C@@H](C)NC(=O)c1cc(-c2oc3ccc(Br)cc3c2C)no1 | 36.5% | 18.8% | – | 45.1% | – | – | – | – | – | – | – | – | – | –
